Test results reported in publication PMC2885539 (Archives of biochemistry and biophysics, 2010).
“Also recorded” adds a separate entry of the source.

What was measured:
[1] = intra-articular injection, ref [47]; cited from earlier work
[2] = cited from earlier work
Solute properties = type: physicochemical; details: known charge of the trivalent peptide
[3] = Net charge estimated by fitting Donnan equilibrium theory to uptake data; type: physicochemical, bovine; details: average of individual explants, mean ± SD, n = 68
Method in brief: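 Bovine cartilage disks (3-mm, L1/L2) equilibrated 48 h at 4°C in PBS with 0.1% BSA, 0.01% NaN₃ and protease inhibitors containing ¹²⁵I-labelled peptide. Disk and bath counted by gamma counter. Uptake ratio: tissue concentration per water weight over bath concentration. sGAG measured by DMMB after proteinase-K digestion. Z is the exponent of a power-law relating peptide uptake to Na⁺ partitioning calculated from each specimen's GAG density.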

[4] = Calculated diffusion times and temperature effect
[5] = Equilibrium uptake / competitive binding in adult bovine cartilage; details: labeled vs unlabeled Pf-pep
[6] = vs native BSA, ref [21]–[23]; cited from earlier work
[7] = ref [17], [18]; cited from earlier work

O=C(O)Cc1ccccc1Nc1c(Cl)cccc1Cl [diclofenac]
clearance time from synovial fluid [1]: 1 to 5 h

OC[C@H]1OC(O)[C@H](O)[C@@H](O)[C@@H]1O (stereo partly drawn) [glucose]
variation of diffusivity with tissue depth ([2]; ref [42]): did not vary significantly with tissue depth

O=C(O)c1ccccc1O [salicylate]
clearance time from synovial fluid [1]: 1 to 5 h

CN(C)c1ccc2c(-c3ccccc3C(=O)[O-])c3ccc(N(C)C)cc3[o+]c2c1 [tetramethylrhodamine]
effect of static compression on diffusivity ([2]; TMR, ref [49], [50]): reduced the diffusivities

Arg-Tyr-Lys-Arg-Thr [Pf-pep]
known net charge (Solute properties): +3
average net charge Z [3]: +3.07 ± 0.74
characteristic time lag L^2/6D ([4]; L = 1 mm, D ~1×10^−6 cm^2/s): ~ 27 min
factor of increase of diffusion coefficient at 37°C ([4]; Stokes-Einstein relation, from room temperature to 37°C): ~ 1.4
diffusion time constant δ^2/(π^2D) ([4]; δ = 400 μm, D ~1×10^−6 cm^2/s): ~ 2.7 min
binding to sites within cartilage [5]: negligible binding; also recorded: little or no binding of Pf-pep to sites within the tissue; also recorded: did not show measurable binding to the negatively charged GAG chains in cartilage

cationized bovine serum albumin (BSA): cationized bovine serum albumin
uptake and retention in murine cartilage [6]: increased uptake and prolonged retention via binding within murine cartilage compared to native BSA

insulin-like growth factor-1 [IGF-1]
binding to IGFBPs in cartilage ECM [7]: binds to specific IGF binding proteins (IGFBPs)
